Experimental findings from ChEMBL document CHEMBL3046867, “Bioactive ryanoids from nucleophilic additions to 4,12-seco-4,12-dioxoryanodine” (J Med Chem, 1993) are described below.

The structures appear in SMILES notation.

For assay [1], the target named is Ryanodine receptor 1 (Oryctolagus cuniculus) (UniProt P11716). Nature of the assay: Displacement of [3H]ryanodine from Ca2+-ryanodine receptor in Oryctolagus cuniculus (rabbit) skeletal muscle sarcoplasmic reticulum after 2 hr by competitive inhibition assay relative to ryanodine. The method, boiled down:
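No ATP. […] Ryanoid given in DMSO (1% final). Glass-fiber filtration; three washes with ice-cold buffer a using Tris HCl instead of Hepes. Nonspecific binding with 10 μM dehydroryanodine. IC50 calculated by LIGAND; duplicate experiments.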

For assay [2] the target is unchanged. Nature of the assay: Displacement of [3H]ryanodine from Ca2+-ryanodine receptor in Oryctolagus cuniculus (rabbit) skeletal muscle sarcoplasmic reticulum after 1 hr by competitive inhibition assay in presence of ATP relative to ryanodine. The method, boiled down:
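Unlabeled ryanoid introduced in DMSO (1% final) before incubation. Filtration, washes in 150 mM KCl/10 mM Hepes pH 7.4. Nonspecific binding: 10 μM dehydroryanodine. IC50 from LIGAND; duplicate experiments.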
(Displacement assays read how much labelled ligand stays bound in the presence of the test substance.)

Assay [3] relates to Musca domestica. Nature of the assay: Toxicity against SCR-susceptible Musca domestica (house fly) assessed as immobility compound administered by intrathoracic injection 1 to 2 hr after piperonyl butoxide treatment measured 4 hr post compound treatment relative to ryanodine. The class given is functional. The essentials:
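Adult female flies pretreated with piperonyl butoxide (5 μg in 0.5 μL acetone, ventral abdomen); 1-2 h later, 0.22 μL ryanoid in DMSO injected into the thorax. Knockdown scored at 4 h and KD50 derived. Ten flies per dose, 1.50-2-fold dose steps, two or more experiments (or single determinations where estimated).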

For assay [4], the target named is Ryanodine receptor 3 (Mus musculus) (UniProt A2AGL3). Nature of the assay: Binding affinity to ryanodine receptor in Mus musculus albino Swiss-Webster (mouse) brain relative to ryanodine.
Ryanodine receptor 3 (Mus musculus), sequence (A2AGL3 whole entry): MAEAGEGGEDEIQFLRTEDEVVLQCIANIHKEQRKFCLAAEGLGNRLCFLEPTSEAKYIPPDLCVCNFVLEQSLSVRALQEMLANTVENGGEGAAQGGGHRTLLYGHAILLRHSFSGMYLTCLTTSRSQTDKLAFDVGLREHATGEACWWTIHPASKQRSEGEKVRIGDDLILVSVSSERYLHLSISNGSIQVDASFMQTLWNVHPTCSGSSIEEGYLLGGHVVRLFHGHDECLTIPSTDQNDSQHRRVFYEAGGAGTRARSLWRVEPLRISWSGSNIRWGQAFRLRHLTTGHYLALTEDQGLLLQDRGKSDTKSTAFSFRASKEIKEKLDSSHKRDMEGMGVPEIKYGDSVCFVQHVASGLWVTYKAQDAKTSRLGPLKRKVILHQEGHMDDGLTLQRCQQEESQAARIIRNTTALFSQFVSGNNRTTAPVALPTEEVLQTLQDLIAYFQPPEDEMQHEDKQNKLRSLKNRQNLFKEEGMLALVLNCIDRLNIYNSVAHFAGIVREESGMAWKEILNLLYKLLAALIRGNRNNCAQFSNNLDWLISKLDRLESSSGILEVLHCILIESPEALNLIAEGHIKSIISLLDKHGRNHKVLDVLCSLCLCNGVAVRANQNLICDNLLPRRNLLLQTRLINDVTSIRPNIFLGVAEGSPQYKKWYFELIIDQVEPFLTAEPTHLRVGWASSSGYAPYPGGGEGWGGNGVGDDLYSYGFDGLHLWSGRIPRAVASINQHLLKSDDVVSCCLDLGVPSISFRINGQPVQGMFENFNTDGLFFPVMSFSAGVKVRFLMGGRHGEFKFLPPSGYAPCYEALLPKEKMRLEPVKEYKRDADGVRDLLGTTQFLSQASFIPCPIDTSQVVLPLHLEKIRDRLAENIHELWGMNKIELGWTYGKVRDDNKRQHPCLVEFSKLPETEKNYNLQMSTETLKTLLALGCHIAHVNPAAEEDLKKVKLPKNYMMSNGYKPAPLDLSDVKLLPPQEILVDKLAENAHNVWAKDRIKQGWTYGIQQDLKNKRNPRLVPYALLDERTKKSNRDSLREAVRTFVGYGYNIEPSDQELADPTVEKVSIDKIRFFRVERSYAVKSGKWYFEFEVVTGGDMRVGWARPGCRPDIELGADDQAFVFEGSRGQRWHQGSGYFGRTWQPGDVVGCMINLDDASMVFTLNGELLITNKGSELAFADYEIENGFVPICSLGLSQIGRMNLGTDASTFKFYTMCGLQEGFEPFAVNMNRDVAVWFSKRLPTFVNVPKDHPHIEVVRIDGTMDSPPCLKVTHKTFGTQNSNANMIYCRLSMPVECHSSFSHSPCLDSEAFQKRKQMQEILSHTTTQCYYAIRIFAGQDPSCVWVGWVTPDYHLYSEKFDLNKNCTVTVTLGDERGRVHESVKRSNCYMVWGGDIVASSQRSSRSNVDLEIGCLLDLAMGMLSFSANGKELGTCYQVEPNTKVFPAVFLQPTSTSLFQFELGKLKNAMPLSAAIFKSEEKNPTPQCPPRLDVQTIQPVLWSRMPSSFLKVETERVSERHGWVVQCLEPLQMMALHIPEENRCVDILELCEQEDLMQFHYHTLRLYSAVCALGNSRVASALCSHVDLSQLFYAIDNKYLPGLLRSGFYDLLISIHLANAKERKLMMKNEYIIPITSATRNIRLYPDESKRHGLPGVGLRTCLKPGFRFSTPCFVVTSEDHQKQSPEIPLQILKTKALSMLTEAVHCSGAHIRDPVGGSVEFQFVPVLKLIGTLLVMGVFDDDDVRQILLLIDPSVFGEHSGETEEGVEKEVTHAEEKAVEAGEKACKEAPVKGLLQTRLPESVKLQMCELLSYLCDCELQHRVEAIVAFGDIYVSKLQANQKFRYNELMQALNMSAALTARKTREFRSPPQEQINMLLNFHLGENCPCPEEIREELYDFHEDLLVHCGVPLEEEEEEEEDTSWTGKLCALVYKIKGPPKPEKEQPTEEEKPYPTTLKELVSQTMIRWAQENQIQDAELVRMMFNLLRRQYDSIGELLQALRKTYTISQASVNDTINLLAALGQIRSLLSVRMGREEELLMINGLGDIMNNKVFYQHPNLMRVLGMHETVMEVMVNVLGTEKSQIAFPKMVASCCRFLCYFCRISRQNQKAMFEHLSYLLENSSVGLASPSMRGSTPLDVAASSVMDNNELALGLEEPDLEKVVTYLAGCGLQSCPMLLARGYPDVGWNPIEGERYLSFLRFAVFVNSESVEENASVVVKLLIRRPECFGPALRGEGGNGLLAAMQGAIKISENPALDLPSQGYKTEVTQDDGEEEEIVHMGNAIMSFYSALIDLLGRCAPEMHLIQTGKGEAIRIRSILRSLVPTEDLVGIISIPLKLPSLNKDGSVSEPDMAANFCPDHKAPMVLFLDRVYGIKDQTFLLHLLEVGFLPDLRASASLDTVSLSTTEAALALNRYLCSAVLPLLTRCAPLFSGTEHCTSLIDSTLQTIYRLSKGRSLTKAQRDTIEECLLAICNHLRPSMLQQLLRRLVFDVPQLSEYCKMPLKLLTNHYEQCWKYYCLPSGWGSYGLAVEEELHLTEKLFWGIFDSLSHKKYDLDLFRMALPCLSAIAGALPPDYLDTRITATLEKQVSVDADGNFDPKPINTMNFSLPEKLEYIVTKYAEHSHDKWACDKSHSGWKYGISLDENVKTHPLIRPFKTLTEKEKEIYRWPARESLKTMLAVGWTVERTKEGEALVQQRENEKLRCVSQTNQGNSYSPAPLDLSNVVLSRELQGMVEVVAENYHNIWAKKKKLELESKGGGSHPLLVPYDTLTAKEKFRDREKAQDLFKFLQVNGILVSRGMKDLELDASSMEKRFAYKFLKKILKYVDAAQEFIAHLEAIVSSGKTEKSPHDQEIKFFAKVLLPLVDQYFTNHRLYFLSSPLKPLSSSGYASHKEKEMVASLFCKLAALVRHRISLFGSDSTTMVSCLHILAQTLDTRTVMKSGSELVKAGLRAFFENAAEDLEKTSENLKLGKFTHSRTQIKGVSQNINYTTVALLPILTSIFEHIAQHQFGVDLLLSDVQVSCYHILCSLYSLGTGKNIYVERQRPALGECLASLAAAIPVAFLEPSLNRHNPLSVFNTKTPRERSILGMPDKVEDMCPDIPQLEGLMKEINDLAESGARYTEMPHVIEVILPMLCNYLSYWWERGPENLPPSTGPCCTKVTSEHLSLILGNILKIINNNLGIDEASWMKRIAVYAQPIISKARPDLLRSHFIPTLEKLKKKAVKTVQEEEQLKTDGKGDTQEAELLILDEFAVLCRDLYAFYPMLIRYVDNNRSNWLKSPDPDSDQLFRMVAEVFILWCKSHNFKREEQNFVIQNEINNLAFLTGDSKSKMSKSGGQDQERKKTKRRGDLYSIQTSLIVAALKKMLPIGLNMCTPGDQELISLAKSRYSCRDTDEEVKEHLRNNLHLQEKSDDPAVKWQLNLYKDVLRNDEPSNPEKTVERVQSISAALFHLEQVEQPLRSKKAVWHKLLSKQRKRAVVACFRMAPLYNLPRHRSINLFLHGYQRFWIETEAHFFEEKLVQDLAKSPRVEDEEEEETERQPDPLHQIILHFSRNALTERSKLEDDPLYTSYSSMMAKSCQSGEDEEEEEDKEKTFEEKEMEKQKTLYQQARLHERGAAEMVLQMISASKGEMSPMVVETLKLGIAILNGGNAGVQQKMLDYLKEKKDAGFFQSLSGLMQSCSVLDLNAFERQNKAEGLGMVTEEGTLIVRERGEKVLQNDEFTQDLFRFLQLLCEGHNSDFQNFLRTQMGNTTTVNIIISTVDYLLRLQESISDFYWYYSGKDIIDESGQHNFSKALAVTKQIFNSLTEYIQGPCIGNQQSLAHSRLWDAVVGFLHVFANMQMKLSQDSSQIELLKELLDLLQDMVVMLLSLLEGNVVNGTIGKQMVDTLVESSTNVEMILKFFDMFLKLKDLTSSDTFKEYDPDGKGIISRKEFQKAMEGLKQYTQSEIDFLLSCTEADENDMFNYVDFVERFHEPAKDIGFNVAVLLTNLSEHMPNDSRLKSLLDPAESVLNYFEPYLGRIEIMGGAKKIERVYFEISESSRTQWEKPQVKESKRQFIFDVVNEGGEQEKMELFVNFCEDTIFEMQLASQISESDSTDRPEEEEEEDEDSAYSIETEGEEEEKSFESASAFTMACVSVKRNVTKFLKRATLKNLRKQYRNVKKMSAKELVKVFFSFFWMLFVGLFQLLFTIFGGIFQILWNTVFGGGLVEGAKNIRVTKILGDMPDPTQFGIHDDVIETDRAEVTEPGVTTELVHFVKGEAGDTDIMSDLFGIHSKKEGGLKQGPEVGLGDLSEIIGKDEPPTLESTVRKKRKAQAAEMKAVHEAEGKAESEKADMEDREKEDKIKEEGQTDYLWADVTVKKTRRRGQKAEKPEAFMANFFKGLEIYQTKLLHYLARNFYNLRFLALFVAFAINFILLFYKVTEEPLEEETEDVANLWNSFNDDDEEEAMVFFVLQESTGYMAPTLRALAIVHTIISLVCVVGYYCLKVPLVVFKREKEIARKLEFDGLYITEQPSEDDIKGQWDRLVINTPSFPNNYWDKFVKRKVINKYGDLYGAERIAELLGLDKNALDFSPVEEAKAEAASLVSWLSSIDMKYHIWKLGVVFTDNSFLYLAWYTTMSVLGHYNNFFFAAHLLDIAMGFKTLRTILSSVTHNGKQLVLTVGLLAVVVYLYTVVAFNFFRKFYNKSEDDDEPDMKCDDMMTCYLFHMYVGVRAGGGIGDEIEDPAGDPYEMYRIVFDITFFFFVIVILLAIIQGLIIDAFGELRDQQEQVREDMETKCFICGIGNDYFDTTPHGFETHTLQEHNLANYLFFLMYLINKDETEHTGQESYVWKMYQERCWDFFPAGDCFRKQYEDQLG
The subject of assay [5] is Musca domestica. Nature of the assay: Toxicity against SCR-susceptible Musca domestica (house fly) assessed as mortality compound administered by intrathoracic injection 1 to 2 hr after piperonyl butoxide treatment measured 24 hr post compound treatment relative to ryanodine. The class given is functional.

Consider `CC(C)[C@@]1(O)[C@@H](OC(=O)c2ccc[nH]2)[C@]2(NO)O[C@H]3[C@]45O[C@@](O)(C[C@@]2(C)[C@@]4(O)CC[C@H](C)[C@H]5O)[C@]31C`, for which the Ratio in assay [1] worked out at 50; in assay [2] it was 67; in the assay on Musca domestica [3], 200; in assay [4] it was 43; with Musca domestica [5] it was 100.

For `C=C1CC[C@]2(O)[C@]3(C)C[C@]4(O)O[C@@]2([C@@H]1O)[C@]1(O)O[C@@]3(NNC(=O)c2ccccc2)[C@H](OC(=O)c2ccc[nH]2)[C@](O)(C(C)C)[C@@]14C`, the Ratio in assay [2] was determined as 6.5; in the assay on Musca domestica [3], 13; in the assay with Musca domestica [5] it was 40.

As for `CC(C)[C@@]1(O)[C@@H](OC(=O)c2ccc[nH]2)[C@@H](O)[C@@]2(C)C[C@]3(O)O[C@@]4([C@H](O)[C@@H](C)CC[C@@]42O)[C@@H](O)[C@]13C`, the values for the Ratio in assay [1], in assay [2] and in assay [4] were 4.7, 5.3 and 5.4, respectively.

Turning to `CO/N=C1/[C@H](OC(=O)c2ccc[nH]2)[C@](O)(C(C)C)[C@@]2(C)C(=O)[C@]34O[C@@]2(O)C[C@@]1(C)[C@@]3(O)CC[C@H](C)[C@H]4O`, the Ratio in assay [1] is 0.75; in assay [2], 0.86; in the assay on Musca domestica [3] it was 10; in assay [4], 0.7; in the assay on Musca domestica [5] it was 12.

In the case of `CC(C)[C@@]1(O)[C@@H](OC(=O)c2ccc[nH]2)[C@]2(O)O[C@@]3(NO)[C@]45O[C@@](O)(C[C@@]2(C)[C@@]4(O)CC[C@H](C)[C@H]5O)[C@]31C`, the Ratio in assay [1] is 9; in assay [2] it was 11; with Musca domestica [3] it was 20; in assay [4], 11; in the assay with Musca domestica [5], 12.

Regarding `CCCSC[C@H]1CC[C@]2(O)[C@]3(C)C[C@]4(O)O[C@@]2([C@@H]1O)[C@]1(O)[C@@]3(O)[C@H](OC(=O)c2ccc[nH]2)[C@](O)(C(C)C)[C@@]14C`, the Ratio with Musca domestica [3] came to 4; in assay [4], 0.88; in the assay on Musca domestica [5] it was 6.

In the case of `C=C1CC[C@@]2(O)[C@]3(O[C@@]4(O)C[C@]2(C)C(=O)[C@H](OC(=O)c2ccc[nH]2)[C@](O)(C(C)C)[C@@]4(C)C3=O)[C@@H]1O` [4,12-SECO-4,12-DIOXODEHYDRORYANODIN], the Ratio stood at 0.79 in assay [1]; 0.97 in assay [2]; 4 in the assay on Musca domestica [3]; 1.1 in assay [4]; 4 with Musca domestica [5].

For the molecule `CON[C@@]12O[C@H]3[C@]45O[C@@](O)(C[C@@]1(C)[C@@]4(O)CC[C@H](C)[C@H]5O)[C@@]3(C)[C@@](O)(C(C)C)[C@H]2OC(=O)c1ccc[nH]1`, the Ratio in assay [1] was found to be 20; in assay [2] it was 34; in the assay with Musca domestica [3], 7; in assay [4], 28; in the assay with Musca domestica [5], 20.

For the molecule `CON[C@@]12O[C@@]3(O)[C@]45O[C@@](O)(C[C@@]1(C)[C@@]4(O)CC[C@H](C)[C@H]5O)[C@@]3(C)[C@@](O)(C(C)C)[C@H]2OC(=O)c1ccc[nH]1`, the Ratio in assay [1] amounted to 23; in assay [2] it was 23; in the assay on Musca domestica [3], 13; in assay [4] it was 27; in the assay on Musca domestica [5], 8.

On to `CC(C)[C@@]1(O)[C@@H](OC(=O)c2ccc[nH]2)/C(=N/OCc2ccccc2)[C@@]2(C)C[C@]3(O)O[C@]4(C(=O)[C@]13C)[C@H](O)[C@@H](C)CC[C@@]42O`, for which the Ratio turned out to be 1.3 in assay [1]; 2.1 in assay [2]; 0.8 with Musca domestica [3]; 0.94 in assay [4]; 1 with Musca domestica [5].

With `CC(C)[C@@]1(O)[C@@H](OC(=O)c2ccc[nH]2)[C@]2(NO)O[C@@]3(O)[C@]45O[C@@](O)(C[C@@]2(C)[C@@]4(O)CC[C@H](C)[C@H]5O)[C@]31C`, the Ratio was found to be 14 in assay [1]; 29 in assay [2]; 270 in the assay with Musca domestica [3]; 21 in assay [4]; 200 in the assay on Musca domestica [5].

In the case of `CC(C)[C@@]1(O)[C@@H](OC(=O)c2ccc[nH]2)[C@@]2(O)[C@@]3(C)C[C@]4(O)O[C@@]5([C@H](O)[C@@H](CSC(C)(C)C)CC[C@]35O)[C@@]2(O)[C@]14C`, the Ratio was found to be 2 with Musca domestica [3] and 0.41 in assay [4].

For `C=C1CC[C@]2(O)[C@]3(C)C[C@]4(O)O[C@@]2([C@@H]1O)[C@]1(O)[C@@]3(O)[C@H](OC(=O)c2ccc[nH]2)[C@](O)(C(C)C)[C@@]14C` [DEHYDRORYANODINE], the Ratio stood at 91 in assay [1]; 112 in assay [2]; 90 in the assay on Musca domestica [3]; 77 in assay [4]; 136 in the assay with Musca domestica [5].

Consider `C=C1CC[C@]2(O)[C@]3(C)C[C@]4(O)O[C@@]2([C@@H]1O)[C@]1(O)O[C@@]3(NN)[C@H](OC(=O)c2ccc[nH]2)[C@](O)(C(C)C)[C@@]14C`, for which the Ratio is 11 in assay [1]; 14 in assay [2]; 50 with Musca domestica [3]; 14 in assay [4]; 60 in the assay with Musca domestica [5].

On to `CC(C)[C@@]1(O)[C@@H](OC(=O)c2ccc[nH]2)[C@@]2(O)[C@@]3(C)C[C@]4(O)O[C@@]5([C@H](O)[C@@H](CSCCO)CC[C@]35O)[C@@]2(O)[C@]14C`, for which the Ratio in the assay on Musca domestica [3] was found to be 5; in assay [4], 0.86; with Musca domestica [5], 6.

`CC(C)[C@@]1(O)[C@@H](OC(=O)c2ccc[nH]2)C(=O)[C@@]2(C)C[C@]3(O)O[C@]4(C(=O)[C@]13C)[C@H](O)[C@@H](C)CC[C@@]42O` [4,12-SECO-4,12-DIOXORYANODIN]: the Ratio is 1.6 in assay [1], 1.8 in assay [2], 0.85 in the assay with Musca domestica [3] and 2 in the assay with Musca domestica [5].

As for `CC(C)[C@@]1(O)[C@@H](OC(=O)c2ccc[nH]2)[C@@H]2O[C@@]3(O)[C@]45O[C@@](O)(C[C@@]2(C)[C@@]4(O)CC[C@H](C)[C@H]5O)[C@]31C`, the Ratio in assay [1] turned out to be 28; in assay [2], 19; with Musca domestica [3], 27; in assay [4], 21; with Musca domestica [5], 40.

In the case of `CC(C)[C@@]1(O)[C@@H](OC(=O)c2ccc[nH]2)[C@]2(NOCc3ccccc3)O[C@@]3(O)[C@]45O[C@@](O)(C[C@@]2(C)[C@@]4(O)CC[C@H](C)[C@H]5O)[C@]31C`, the Ratio in assay [1] was found to be 13; in assay [2], 21; with Musca domestica [3] it was 2; in assay [4], 8.3.

As to `CC(C)[C@@]1(O)[C@@H](OC(=O)c2ccc[nH]2)/C(=N/O)[C@@]2(C)C[C@]3(O)O[C@]4(C(=O)[C@]13C)[C@H](O)[C@@H](C)CC[C@@]42O`, the Ratio in assay [1] stood at 0.76; in assay [2] it was 0.88; with Musca domestica [3], 2.7; in assay [4], 0.78; in the assay with Musca domestica [5], 6.

For the molecule `CON[C@@]12O[C@@]3(O)[C@H](OC(=O)c4ccc[nH]4)[C@](O)(C(C)C)[C@]1(C)[C@]1(O)C[C@@]3(C)[C@@]3(O)CC[C@H](C)[C@@H](O)[C@@]32O1`, the Ratio is given as 1.3 with Musca domestica [3] and 2 in the assay with Musca domestica [5].

For `C=C1CC[C@]2(O)[C@]3(C)C[C@]4(O)O[C@@]2([C@@H]1O)[C@]1(NNc2ccccc2)O[C@@]3(O)[C@H](OC(=O)c2ccc[nH]2)[C@](O)(C(C)C)[C@@]14C`, the Ratio in assay [1] was 2.6; in assay [2], 3; in the assay with Musca domestica [3] it was under 1.3; in assay [4], 3.3; in the assay on Musca domestica [5], under 3.

`CC(C)[C@@]1(O)[C@@H](OC(=O)c2ccc[nH]2)C(=O)[C@@]2(C)C[C@]3(O)O[C@]4(/C(=N\O)[C@]13C)[C@H](O)[C@@H](C)CC[C@@]42O`: the Ratio in assay [1] amounted to 1.7; in assay [2] it was 3.1; in the assay with Musca domestica [3] it was 8; in assay [4], 1.9; in the assay on Musca domestica [5] it was 30.

On to `C=C1CC[C@]2(O)[C@]3(C)C[C@]4(O)O[C@@]2([C@@H]1O)[C@]1(NNC(N)=O)O[C@@]3(O)[C@H](OC(=O)c2ccc[nH]2)[C@](O)(C(C)C)[C@@]14C`, for which the Ratio is 6.1 in assay [1], 4.4 in assay [2] and under 4 in the assay on Musca domestica [3].

With `C=C1CC[C@]2(O)[C@]3(C)C[C@]4(O)O[C@@]2([C@@H]1O)[C@]1(O)O[C@@]3(NNC(N)=O)[C@H](OC(=O)c2ccc[nH]2)[C@](O)(C(C)C)[C@@]14C`, the Ratio in assay [1] was found to be 10; in assay [2] it was 6.6; in the assay with Musca domestica [3], 10; with Musca domestica [5], 6.

With `C=C1CC[C@]2(O)[C@]3(C)C[C@]4(O)O[C@@]2([C@@H]1O)[C@]1(O)O[C@@]3(NNc2ccccc2)[C@H](OC(=O)c2ccc[nH]2)[C@](O)(C(C)C)[C@@]14C`, the Ratio in assay [1] was 5.4; in assay [2], 6.1; in the assay with Musca domestica [3] it was under 2; in assay [4], 2.5.

As to `C=C1CC[C@]2(O)[C@]3(C)C[C@]4(O)O[C@@]2([C@@H]1O)[C@]1(/N=N/c2ccccc2)O[C@@]3(O)[C@H](OC(=O)c2ccc[nH]2)[C@](O)(C(C)C)[C@@]14C`, the Ratio was 4.7 in assay [1], 6.3 in assay [2], 6 in the assay with Musca domestica [3] and 3.6 in assay [4].
